Compound activity (PubChem)
Rows were chosen to be rich in hits. Some 2.4% of all compounds tested hit in one or more screens of this group.
HNF4A DNA FP = change in binding of human HNF4 alpha to DNA | activity change, % at 10 µM | HNF4a-FITC DNA binding, fluorescence polarization, 1 h | 360,000 tested, 0.3% active; in the data active = activity change above about 30%, passing the limit was not always enough
Tb MetRS inh = Trypanosoma brucei MetRS inhibition; AID 624268; inhibition, % at 11.9 µM; purified T. brucei MetRS, ATP depletion, Kinase-Glo luminescence; 360,000 tested, 0.4% active;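 active = inhibition above a per-plate cutoff of the control wells' mean inhibition plus 3 SD, cut at about 5.5% in these data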
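Dosing: 11.9 µM single point; system: parasite MetRS enzyme; technique: luminescence of leftover ATP; times: 15 min enzyme-compound preincubation, 2 h reaction, 10 min detection, 25 °C; replicates: each compound tested once; read-out basis: percent inhibition relative to median high and low control wells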
Rpn11 block = inhibitors of human proteasome Rpn11. inhibition, % at 20 µM. O00487. 360,000 tested, 0.59% active. AID 588493. human 26S proteasome, Ub4-pepOG fluorescence polarization; 20S core pre-blocked with epoxomicin;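 active = inhibition at 20 µM, scaled to each plate's controls, above about 33%, limit read from the data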
Target sequence (O00487 whole entry, looked up): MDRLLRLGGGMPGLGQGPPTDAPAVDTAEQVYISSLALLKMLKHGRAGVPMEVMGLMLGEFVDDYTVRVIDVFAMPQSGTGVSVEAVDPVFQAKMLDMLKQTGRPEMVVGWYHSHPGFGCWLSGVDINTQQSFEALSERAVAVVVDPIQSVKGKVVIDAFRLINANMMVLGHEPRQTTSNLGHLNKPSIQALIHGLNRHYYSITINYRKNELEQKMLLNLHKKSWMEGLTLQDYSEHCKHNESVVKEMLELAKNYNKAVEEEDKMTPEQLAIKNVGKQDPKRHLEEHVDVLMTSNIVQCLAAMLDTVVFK
Neddyl block = cullin neddylation inhibition | TR-FRET cullin neddylation, biochemical | AID 651699 | 360,000 tested, 0.58% active | inhibition, % at 25 µM | P61081+Q13564; in the data active = inhibition above about 36%
PREPL inh = inhibits the human prolyl oligopeptidase-like enzyme; Q4J6C6; recombinant PREPL, fluorescence polarization activity-based probe; inhibition, % at 5.96 µM; 320,000 tested, 0.68% active; AID 2751
CSN inh = CSN deneddylation inhibition. Q92905. 360,000 tested, 0.38% active. AID 651999. inhibition, % at 12.5 µM. Purified CSN, SCF-Nedd8-OG deneddylation, fluorescence polarization;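 active = pattern-corrected inhibition above about 35%, with an unprinted fluorescence ratio check between 0.5 and 1.5, limit read from the data, passing the limit was not always enough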
Target sequence (Q92905 whole entry, looked up, one chain of several): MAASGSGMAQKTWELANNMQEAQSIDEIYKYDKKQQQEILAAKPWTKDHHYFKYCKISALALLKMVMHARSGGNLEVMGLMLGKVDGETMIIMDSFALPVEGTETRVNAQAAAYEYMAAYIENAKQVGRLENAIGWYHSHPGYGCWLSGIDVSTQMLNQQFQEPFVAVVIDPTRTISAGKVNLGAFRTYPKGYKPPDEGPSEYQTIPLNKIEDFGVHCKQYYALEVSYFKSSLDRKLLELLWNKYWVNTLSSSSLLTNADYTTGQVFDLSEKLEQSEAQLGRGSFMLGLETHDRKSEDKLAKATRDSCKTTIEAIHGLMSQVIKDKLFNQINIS
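Test system: purified human Csn5 enzyme expressed in HEK293T cells. Amount: 0.24 nM enzyme. Reagent: SCFSkp2-Nedd8OG substrate at 10 nM final. Schedule: 90 min incubation of compound, enzyme and substrate at room temperature. Detection: fluorescence polarization. Read-out: % inhibition of substrate cleavage by Csn5.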
PREPL confirm = confirmation of human PREPL enzyme inhibitors | shares compounds with PREPL inh | recombinant PREPL, fluorescence polarization activity probe | inhibition, % at 5.96 µM | 2,000 tested, 67% active | AID 2803
Large screens that a line does not name were inactive (follow-up assays come after a bar, where shown). Rule as the data show it, unless noted: active = inhibition above about 43%; inactive = the rest.

C[C@@H]1CCCCO[C@H](CN(C)Cc2ccc(C(=O)O)cc2)[C@@H](C)CN([C@H](C)CO)C(=O)c2cc(NC(=O)CCC(F)(F)F)ccc2O1	none (no result: PREPL inh)
C#CCOCCOCCOCCNc1nc(N2CCN(C(=O)[C@H](Cc3ccc(O)cc3)n3cc([C@@H](N)C(C)CC)nn3)CC2)nc(N2CCN(C(=O)[C@H](Cc3cc4ccccc4[nH]3)n3cc([C@@H](N)Cc4ccc(O)cc4)nn3)CC2)n1 (some centres undefined)	PREPL inh 53 (no result: HNF4A DNA FP, Tb MetRS inh, Rpn11 block, Neddyl block, CSN inh) | PREPL confirm 48
Nn1cnc2scc(-c3ccco3)c2c1=O	none
Cc1cccc(-n2c(-c3ccco3)nc3nc4ccccc4nc32)c1	none (no result: HNF4A DNA FP, Tb MetRS inh, Rpn11 block, Neddyl block, CSN inh)
Cc1cccc(N2CCN(C(=O)CSc3nc4ccccc4nc3N3CC(C)OC(C)C3)CC2)c1C (centres undefined)	none
Cc1cc(C)n(-c2ccc(NC(=O)C3CCN(Cc4ccc(C)o4)CC3)cc2)n1	none
Cc1cc(Cl)cc(C)c1OCCn1ccnc1	none
CCC[C@@H](CN1CCC[C@H]1CN1C(N)=NC[C@@H]1Cc1ccccc1)N1C[C@@H](Cc2ccccc2)N(CCCC2CCCC2)C1=N	none
C[C@H](CO)N1C[C@H](C)[C@@H](CN(C)S(=O)(=O)c2ccc(F)cc2)Oc2ccc(NC(=O)Cc3ccccc3)cc2C1=O	none
Cc1c(CCC(=O)NCCCn2ccnc2)c(=O)oc2c(C)c3oc4c(c3cc12)CCCC4	PREPL inh 49 (not shown: Neddyl block) | PREPL confirm inactive
CCC[C@@H](CN1CCC[C@H]1CN1C(N)=NC[C@@H]1Cc1ccccc1)N1C[C@@H]([C@H](C)CC)N(CCCC2CCCC2)C1=N	PREPL inh 54 | PREPL confirm 52
N#CCC(=O)Nc1ncn(Cc2ccccc2Cl)n1	PREPL inh 54 | PREPL confirm inactive
O=C(NCC1CC1)C1Cc2c(-c3ccc4c(c3)OCO4)ccnc2O1 (centres undefined)	none (not shown: Neddyl block, PREPL inh)
Cc1cccc(C)c1NC(=O)CN(C)C(=O)CCc1nc2sc3c(c2c(=O)[nH]1)CCCC3	none
CCC[C@@H](CN1CCC[C@H]1CN1C(N)=NC[C@H]1CC(C)C)N1C[C@@H](Cc2ccccc2)N(CCCC2CCCC2)C1=N	PREPL inh 49 | PREPL confirm inactive
CC(C)C[C@H]1CNC(=S)N1C[C@H]1CCCN1C[C@H](Cc1ccccc1)N1C[C@H](Cc2ccc(O)cc2)N(CCc2ccccc2)C1=S	none (no result: PREPL inh)
CCOC(=O)N1CCN(c2nc3ccc(C(=O)c4ccccc4)cc3n3cnnc23)CC1	PREPL inh 61 | PREPL confirm inactive
CN1c2ccsc2/C(=N/Nc2ccccc2)CS1(=O)=O	PREPL inh 47.8 | PREPL confirm inactive
CC(=O)CCC(=O)N1CCCC(CNC(=O)c2ccc(-c3ccccc3)cc2)C1 (centres undefined)	PREPL inh 43 | PREPL confirm inactive
Cc1cc(Br)cn2c(CC(C)(C)C)c(C3CCCCC3)nc12	none (no result: PREPL inh)
COc1cc(O)c(C(CCN2CCCC2)c2cc(OC)c(OC)c(OC)c2)c(OC)c1 (centres undefined)	PREPL inh 44.8 | PREPL confirm 47.5
CCN1C(=O)/C(=C\C=C\c2ccccc2[N+](=O)[O-])SC1=S	none (no result: PREPL inh)
CCCCN1C(=O)c2cccc3cc(O)cc(c23)C1=O	none
CC1(C2CCCC2)NC(=O)NC1=O (centres undefined)	none (no result: PREPL inh)
COc1ccc(CN(C)C(=O)c2ccc3c(=O)n4c(nc3c2)CCC4)c(OC)c1	none
CC(C)[C@H](CN1CCC[C@H]1CN1C(N)=NC[C@H]1C(C)C)N1C[C@@H](Cc2ccccc2)N(CCCC2CCCC2)C1=N	PREPL inh 61 | PREPL confirm 59
Cc1nc2ccccc2c(=O)n1/N=C/c1ccc(O)c(O)c1O	PREPL inh 45.3 | PREPL confirm inactive
CCOC(=O)C1(CCOc2ccccc2)CCN(Cc2cc(OC)ccc2OC)CC1	PREPL inh 50 | PREPL confirm inactive
COCCN(Cc1ccc(C)cc1)C(=O)[C@H]1O[C@@H](n2ccc(=O)[nH]c2=O)[C@H](O)[C@@H]1O	none (no result: PREPL inh)
COc1cc(CNC(=O)Nc2nnc([C@H]3C[C@H](O)[C@@H](CO)O3)s2)cc(OC)c1OC	none (no result: PREPL inh)
CN(CC(=O)Nc1ccc(Cl)c(C(F)(F)F)c1)C(=O)Cc1n[nH]c(=O)c2ccccc12	PREPL inh 56.8 | PREPL confirm inactive
O=C(c1ccccc1)c1ccc2nc(N3CCN(C(=O)c4ccco4)CC3)c3nncn3c2c1	none
C#CCOCCOCCOCCNc1nc(N2CCN(C(=O)[C@H](CCCCN)n3cc([C@@H](N)CC(C)C)nn3)CC2)nc(N2CCN(C(=O)[C@H](Cc3cc4ccccc4[nH]3)n3cc([C@@H](N)Cc4ccc(O)cc4)nn3)CC2)n1	PREPL inh 49.3 | PREPL confirm 51.9
Cc1cc(/C=C2\SC(=Nc3ccc(F)cc3)NC2=O)c(C)n1-c1ccc(S(N)(=O)=O)cc1	PREPL inh 54.0 | PREPL confirm 53.0
O=C(NCc1ccco1)c1ccc(F)c(S(=O)(=O)N2CCCCC2)c1	PREPL inh 61.0 | PREPL confirm inactive
Cc1nnc(C)c2c(C)n(-c3ccccc3)c(C)c12	none (no result: PREPL inh)
Cc1ccc(-c2cc(C(=O)N3CCN(C(=O)c4ccco4)CC3)[nH]n2)cc1C	none
C#CCOCCOCCOCCNc1nc(N2CCN(C(=O)[C@H](Cc3ccc(O)cc3)n3cc([C@@H](N)CC(C)C)nn3)CC2)nc(N2CCN(C(=O)[C@H](Cc3cc4ccccc4[nH]3)n3cc([C@@H](N)CC(C)C)nn3)CC2)n1	PREPL inh 53 (no result: HNF4A DNA FP, Tb MetRS inh, Rpn11 block, Neddyl block, CSN inh) | PREPL confirm 50
O=C(COc1coc(CN2CCc3ccccc32)cc1=O)NCCc1ccccc1	none
CNC(=S)N1N=C(c2ccc(OC)cc2)CC1c1ccc(N(C)C)cc1 (centres undefined)	PREPL inh 56 | PREPL confirm 60
O=C(COC(=O)/C=C/c1cccc(C(F)(F)F)c1)NCCN1C(=O)CSC1=O	none
